697 NFkB inh – lowers PMA/ionomycin-induced NF-kB signal in 697 B cells. 697 B-cell NF-kB luciferase reporter, 16 h. inhibition, % at 4 µM. actives 0.33% (n = 330,000); in the data active = inhibition above about 35%
NR2E3 ag-1 – human photoreceptor-specific nuclear receptor agonism | actives 0.35% (n = 360,000) | inhibition of corepressor binding, % at 3.98 µM | Q9Y5X4 | CHO-S Gal4-NCOR/VP16-NR2E3 two-hybrid, luciferase;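 active = inhibition above the mean of all tested compounds plus 3 SD, cut at about 70% in these data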;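 also: 0% = DMSO with NR2E3 transfected cells and 100% = cells lacking NR2E3 construct; higher means lower luciferase signal from less NR2E3 corepressor binding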
Target sequence (Q9Y5X4 whole entry, looked up, the tested form may be a part): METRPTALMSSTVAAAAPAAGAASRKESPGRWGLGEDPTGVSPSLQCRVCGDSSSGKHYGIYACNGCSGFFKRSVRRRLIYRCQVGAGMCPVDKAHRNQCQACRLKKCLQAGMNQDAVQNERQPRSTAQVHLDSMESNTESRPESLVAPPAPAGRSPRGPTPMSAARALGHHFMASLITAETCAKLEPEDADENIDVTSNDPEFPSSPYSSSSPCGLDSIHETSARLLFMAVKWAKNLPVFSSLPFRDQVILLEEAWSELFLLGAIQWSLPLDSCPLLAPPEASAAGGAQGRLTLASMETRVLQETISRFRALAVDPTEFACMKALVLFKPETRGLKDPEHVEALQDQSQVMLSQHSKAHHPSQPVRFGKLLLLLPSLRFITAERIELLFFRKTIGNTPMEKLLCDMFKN
NR2E3 ag-2 – NR2E3 (human) agonism; GST-NR2E3/biotin-RetCOR TR-FRET, 1536-well; AID 2300; Q9Y5X4; actives 0.12% (n = 320,000); inhibition of corepressor binding, % at 4.78 µM;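 active = percent inhibition above the cutoff of mean plus 3 SD of all tested compounds, set per screening campaign, cut at about 20% in these data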;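 also: 0% = DMSO wells and 100% = biotin wells as full block of FRET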
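Material: NR2E3–RetCOR corepressor complex / Amount: 1.35 nM GST-NR2E3 / Medium: Tris pH 7.5 / Compound: single nominal compound dose of 4.8 µM / Incubation: 5 h at 4 °C / Technique: TR-FRET, Eu(K)-anti-GST donor, streptavidin-D2 acceptor, ex 340, em 617/671 nm / Read-out basis: percent loss of FRET ratio relative to control wells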
FGF22 binding – binders of recombinant human FGF22 by thermal shift | actives 1.5% (n = 340,000) | Q9HCT0 | activity (Tm shift, normalised), % at 9.99 µM | SYPRO orange fluorescence; percent of sucrose octasulfate shift, DMSO zero | AID 651658;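 active = mean Tm shift, scaled 0 neutral to 100 positive control, at about 1.3% or above, every replicate too, limit read from the data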
Target sequence (Q9HCT0 whole entry, looked up): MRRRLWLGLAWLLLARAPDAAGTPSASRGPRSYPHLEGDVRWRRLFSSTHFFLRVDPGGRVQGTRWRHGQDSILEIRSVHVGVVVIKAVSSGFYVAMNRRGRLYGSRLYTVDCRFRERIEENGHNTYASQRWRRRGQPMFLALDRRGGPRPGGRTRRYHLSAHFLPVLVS
miR122 inh – blocks miR-122 activity in Huh7 sensor cells; activation (reporter increase), % at 12.5 µM; Huh7 miR-122 Renilla luciferase sensor, 48 h; neutral wells = 0, positive control = 100; actives 0.3% (n = 340,000);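 active = mean replicate activation score at least 90 and every replicate individually at or above 90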;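 also: higher luciferase means less miR-122 activity so hits act as miR-122 inhibitors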
Jurkat NFkB inh – inhibitors of the PMA/ionomycin-induced NF-kB reporter in Jurkat cells. PMA/ionomycin-induced NF-kB luciferase reporter, luminescence. inhibition, % at 4 µM. actives 0.53% (n = 330,000). AID 435003; in the data active = inhibition above about 50%
Jurkat NFkB conf – lowers PMA/ionomycin-induced NF-kB signal in Jurkat cells; inhibition, % at 4 µM; Jurkat NF-kB luciferase, 16 h; shares compounds with Jurkat NFkB inh; actives 27% (n = 2,700); AID 435020;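 active = inhibition reaching about 45% at 4 µM in either replicate, limit read from the data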;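 also: plate controls were PMA/ionomycin stimulated DMSO wells for no effect and unstimulated DMSO wells for full effect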
697 NFkB conf – lowers PMA/ionomycin-induced NF-kB signal in 697 B cells; shares compounds with 697 NFkB inh; 697 B-cell NF-kB luciferase, 16 h; inhibition, % at 4 µM; actives 35% (n = 2,000); AID 449746; in the data active = inhibition mostly above about 28%, no sharp cut-off; inactive = mostly below about 22%
NR2E3 ag conf – NR2E3 agonism confirmed in two-hybrid assay | shares compounds with NR2E3 ag-1 | CHO-S mammalian two-hybrid NR2E3-NCOR, luciferase luminescence | inhibition, % at 3.98 µM | actives 51% (n = 2,300);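 active = average inhibition above a cutoff equal to the mean inhibition of all tested compounds plus one SD, cut at about 70% in these data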;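 also: 0% = DMSO in NR2E3 cells and 100% = DMSO in cells lacking NR2E3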
GAL4-VP16 luc – GAL4-VP16 reporter inhibition in NR2E3 agonist counterscreen. shares compounds with NR2E3 ag-1. CHO-S GAL4-VP16 luciferase reporter, luminescence. inhibition, % at 3.98 µM. actives 29% (n = 2,300). AID 624379;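 active = mean inhibition above a cutoff equal to the average over all tested compounds plus one standard deviation, cut at about 70% in these data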;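 also: luciferase from a UAS reporter driven by GAL4-VP16 transactivation; 0% = DMSO with VP16-transfected cells and 100% = DMSO with cells lacking VP16; higher means less reporter light so more repression of VP16 activity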
Starred values were filed as active, the others as inactive; [ ] = remark or other dose. Hits are enriched below; roughly 2.2% of the tested compounds scored in any of these assays.

`O=C(Nc1ccc(S(=O)(=O)N2CCN(Cc3ccccc3)CC2)cc1)c1cnccn1` gave 697 NFkB inh -6, NR2E3 ag-1 61, NR2E3 ag-2 3, miR122 inh -19, Jurkat NFkB inh 57*, Jurkat NFkB conf 54*, NR2E3 ag conf 86* and GAL4-VP16 luc 71*.
Screening c1ccc2c(c1)CCN(c1ncnc3c1[nH]c1ccccc13)C2 returned 697 NFkB inh 43*, NR2E3 ag-1 89*, NR2E3 ag-2 2, miR122 inh -7, Jurkat NFkB inh 50*, Jurkat NFkB conf 59*, 697 NFkB conf 24, NR2E3 ag conf 95* and GAL4-VP16 luc 88*.
COc1ccccc1C(=O)Nc1nc2ccccc2s1 was read as 697 NFkB inh 2, NR2E3 ag-1 66, NR2E3 ag-2 1, FGF22 binding 0, miR122 inh 3, Jurkat NFkB inh 62*, Jurkat NFkB conf 71*, NR2E3 ag conf 65 and GAL4-VP16 luc 52.
`CCC(=O)Nc1ccc2c(c1)C(=O)N(C)[C@@H]1CC[C@H](CC(=O)NC3CCCC3)O[C@@H]1CO2` gave FGF22 binding 0 and miR122 inh 3[16.7 µM].
For Cc1cc(/C=N/n2cnnc2)c(C)n1-c1ccc(OCc2ccc(Cl)cc2Cl)cc1 the results were 697 NFkB inh 40*, NR2E3 ag-1 111*, NR2E3 ag-2 2, miR122 inh -19, Jurkat NFkB inh 70*, Jurkat NFkB conf 32, 697 NFkB conf 13, NR2E3 ag conf 98* and GAL4-VP16 luc 89*.
For CC(C)(C)c1ccc(C(=O)O/N=C(\N)c2ccccn2)cc1 the results were 697 NFkB inh -63, NR2E3 ag-1 106*, NR2E3 ag-2 6, FGF22 binding 0, miR122 inh 1, Jurkat NFkB inh 59*, Jurkat NFkB conf 86*, NR2E3 ag conf 89* and GAL4-VP16 luc 76*.
`COc1ccc2nc(NC(=O)c3ccccc3F)sc2c1` gave 697 NFkB inh -279, NR2E3 ag-1 -145, NR2E3 ag-2 0, FGF22 binding 0, miR122 inh 16, Jurkat NFkB inh -154, Jurkat NFkB conf -116 and 697 NFkB conf -318.
Screening CCOc1ccc2nc(NC(=O)c3ccccn3)sc2c1 returned 697 NFkB inh -459, NR2E3 ag-1 -65, NR2E3 ag-2 3, FGF22 binding 40, miR122 inh 1, Jurkat NFkB inh -68 and 697 NFkB conf -257.
For C[C@H](CO)N1C[C@H](C)[C@@H](CN(C)C(=O)Nc2ccc3c(c2)OCCO3)OCc2cnnn2CCCC1=O the results were NR2E3 ag-1 63, FGF22 binding 0, miR122 inh -1, NR2E3 ag conf 8 and GAL4-VP16 luc -22.
`CCCNC(=O)Nc1ccc2c(c1)C(=O)N(C)C[C@H](OC)[C@@H](C)CN(Cc1cccnc1)[C@@H](C)CO2` gave FGF22 binding 0.
COc1ccc(NC(=S)NCCCn2ccnc2)cc1 was read as 697 NFkB inh 9, NR2E3 ag-1 -22, NR2E3 ag-2 1, miR122 inh 0 and Jurkat NFkB inh -3.
Screening C[C@H](CO)N1C[C@H](C)[C@H](CN(C)C(=O)Nc2ccc3c(c2)OCO3)Oc2ccc(NS(=O)(=O)c3ccc(Cl)cc3)cc2C1=O returned FGF22 binding -1 and miR122 inh -11[16.7 µM].
`O=S(=O)(C/C(=C/CO)S(=O)(=O)c1ccccc1)c1ccccc1` gave 697 NFkB inh -74, NR2E3 ag-1 65, NR2E3 ag-2 2, miR122 inh -72, Jurkat NFkB inh 72*, Jurkat NFkB conf 58*, NR2E3 ag conf 69 and GAL4-VP16 luc -4.
For CCCCC(=O)N1CCN(c2nc3ccc(Cl)cc3s2)CC1 the results were 697 NFkB inh -102, NR2E3 ag-1 50, NR2E3 ag-2 3, FGF22 binding 0, miR122 inh -6, Jurkat NFkB inh -30, NR2E3 ag conf 66 and GAL4-VP16 luc -1.
For COCCn1c(C)c(C)c2c(NCCc3ccccc3)ncnc21 the results were 697 NFkB inh -281, NR2E3 ag-1 52, FGF22 binding 0, miR122 inh -5, Jurkat NFkB inh -77, 697 NFkB conf -29, NR2E3 ag conf 1 and GAL4-VP16 luc -94.
For O=[N+]([O-])c1nn(-c2ccc3c(c2)OCCO3)n(O)c1=Nc1ccccc1 the results were 697 NFkB inh 9, NR2E3 ag-1 95*, NR2E3 ag-2 2, FGF22 binding 0, Jurkat NFkB inh 71*, Jurkat NFkB conf 89*, NR2E3 ag conf 83* and GAL4-VP16 luc 77*.
`COc1cc2sc3ccc(C#CC4(O)CCCCC4)cc3c(=O)c2cc1OC` gave 697 NFkB inh -332, NR2E3 ag-1 -50, NR2E3 ag-2 2, FGF22 binding 0, Jurkat NFkB inh -297, Jurkat NFkB conf -86 and 697 NFkB conf -411.
For Cc1ccc2oc(/N=C(\N)NC(=O)C(C)(C)C)nc2c1 the results were 697 NFkB inh -44, NR2E3 ag-1 91*, NR2E3 ag-2 3, FGF22 binding 0, miR122 inh -2, Jurkat NFkB inh 60*, Jurkat NFkB conf 87*, NR2E3 ag conf 92* and GAL4-VP16 luc 66.
For COc1ccc(C(=O)Nc2nc3ccccc3s2)c(OC)c1 the results were 697 NFkB inh 69*, NR2E3 ag-1 97*, NR2E3 ag-2 1, FGF22 binding 0, Jurkat NFkB inh 85*, Jurkat NFkB conf 91*, 697 NFkB conf 60*, NR2E3 ag conf 89* and GAL4-VP16 luc 86*.
Screening NC(=O)CC(NC(=O)c1ccc(Br)cc1)c1ccc(N2CCCCCC2)c([N+](=O)[O-])c1 (stereo not given) returned 697 NFkB inh 0, NR2E3 ag-1 48, NR2E3 ag-2 0, FGF22 binding 0, Jurkat NFkB inh 54*, Jurkat NFkB conf 47, NR2E3 ag conf 17 and GAL4-VP16 luc 27.
COc1ccc(S(=O)(=O)/N=C2\C=C(Nc3ccc(O)cc3)C(=O)c3ccccc32)cc1 was read as 697 NFkB inh 9, NR2E3 ag-1 114*, NR2E3 ag-2 -1, FGF22 binding 0, miR122 inh -20, Jurkat NFkB inh 74*, Jurkat NFkB conf 83*, NR2E3 ag conf 99* and GAL4-VP16 luc 100*.

Bioassay records as filed in PubChem BioAssay.
